According to ChEMBL document CHEMBL4390662, “Design, synthesis and biological evaluation of novel α-acyloxy carboxamides via Passerini reaction as caspase 3/7 activators” (Eur J Med Chem, 2019):
Active and inactive are the calls of the source. The rule behind the calls is not given here.

Legend:
MCF7 [1] = assay: Cytotoxicity against human MCF7 cells assessed as cell growth inhibition incubated for 72 hrs by MTT assay; type: functional, cell-based; details: MCF7, 72 h
Outline: (§1)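 Cells grown in RPMI-1640 with 10% FBS and seeded at 5×10^3 per well. After 24 h, serial concentrations given for 72 h at 37°C, 5% CO2. Then 5 mg/mL MTT stock added for 3 h, formazan dissolved in DMSO, A570 read. IC50 calculated from the curves.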

[2] = Selectivity index, ratio of IC50 for human WI38 cells to IC50 for human HepG2 cells; type: toxicity; details: WI38 cells versus HepG2 cells, read-out: Ratio IC50
Outline: (§2)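 SI calculated as IC50 on normal Wi-38 fibroblasts divided by IC50 on the cancer cell line. Both came from 72 h MTT assays.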

MCF7 [3] = assay: Induction of apoptosis in human MCF7 cells assessed as late apoptotic cells at IC50 incubated for 72 hrs by annexin V/propidium iodide staining based flow cytometry (reference value: 0.01 +/- 0.001%); type: functional
MCF7 [4] = assay: Induction of apoptosis in human MCF7 cells assessed as induction of cell shrinkage by phase contrast inverted fluorescence microscopy; type: functional, cell-based
HepG2 [5] = assay: Induction of apoptosis in human HepG2 cells assessed as early apoptotic cells at IC50 incubated for 72 hrs by annexin V/propidium iodide staining based flow cytometry (reference value: 0.78 +/- 0.09%); type: functional
MCF7 [6] = assay: Induction of caspase-independent apoptosis in human MCF7 cells assessed as AIF1 release level using tetramethylbenzidine as substrate incubated for 1 hr by ELISA (reference value: 2.28 +/- 0.06 ng/ml); type: functional
Outline: (§3)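 Extracts of untreated and treated cells added to anti-AIF1-coated wells. Incubated 1 h with HRP-conjugated antibody, washed, then TMB substrate added. Reaction stopped after 10 min and read at 450 nm. AIF1 reported in ng/mL, mean ± SEM.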

NFS-60 [7] = assay: Induction of apoptosis in mouse NFS60 cells assessed as early apoptotic cells at IC50 incubated for 72 hrs by annexin V/propidium iodide staining based flow cytometry (reference value: 0.02 +/- 0.01%); type: functional
HepG2 [8] = assay: Induction of apoptosis in human HepG2 cells assessed as total apoptotic cells at IC50 incubated for 72 hrs by annexin V/propidium iodide staining based flow cytometry (reference value: 0.169 +/- 0.02%); type: functional
HepG2 [9] = assay: Induction of apoptosis in human HepG2 cells assessed as induction of cell shrinkage by phase contrast inverted fluorescence microscopy; type: functional, cell-based
MCF7 [10] = assay: Potency index, ratio of doxorubicin IC50 to test compound IC50 against human MCF7 cells; type: functional
NFS-60 [11] = assay: Cytotoxicity against mouse NFS60 cells assessed as cell growth inhibition incubated for 72 hrs by MTT assay; type: functional, cell-based; details: NFS-60, 72 h; outline: as §1
HepG2 [12] = assay: Induction of apoptosis in human HepG2 cells assessed as late apoptotic cells at IC50 incubated for 72 hrs by annexin V/propidium iodide staining based flow cytometry (reference value: 0.1 +/- 0.001%); type: functional
MCF7 [13] = assay: Induction of apoptosis in human MCF7 cells assessed as necrotic cells level at IC50 incubated for 72 hrs by annexin V/propidium iodide staining based flow cytometry (reference value: 0.48%); type: functional
HepG2 [14] = assay: Induction of apoptosis in human HepG2 cells assessed as early apoptotic cells level at IC50 incubated for 72 hrs by annexin V/propidium iodide staining based flow cytometry (reference value: 0.05%); type: functional
NFS-60 [15] = assay: Induction of apoptosis in mouse NFS60 cells assessed as induction of cell shrinkage by phase contrast inverted fluorescence microscopy; type: functional, cell-based
NFS-60 [16] = assay: Induction of apoptosis in mouse NFS60 cells assessed as total apoptotic cells at IC50 incubated for 72 hrs by annexin V/propidium iodide staining based flow cytometry (reference value: 0.495 +/- 0.01%); type: functional
[17] = Selectivity index, ratio of IC50 for human WI38 cells to IC50 for mouse NFS60 cells; outline: as §2
HepG2 [18] = assay: Cytotoxicity against human HepG2 cells assessed as cell growth inhibition incubated for 72 hrs by MTT assay; type: functional, cell-based; details: HepG2, 72 h; outline: as §1
HepG2 [19] = assay: Induction of caspase-independent apoptosis in human HepG2 cells assessed as AIF1 release level using tetramethylbenzidine as substrate incubated for 1 hr by ELISA (reference value: 1.18 +/- 0.06 ng/ml); type: functional; outline: as §3
MCF7 [20] = assay: Induction of apoptosis in human MCF7 cells assessed as early apoptotic cells level at IC50 incubated for 72 hrs by annexin V/propidium iodide staining based flow cytometry (reference value: 0.01%); type: functional
[21] = Selectivity index, ratio of IC50 for human WI38 cells to IC50 for human MCF7 cells; type: toxicity; details: WI38 cells versus MCF7 cells, read-out: Ratio IC50; outline: as §2
HepG2 [22] = assay: Induction of apoptosis in human HepG2 cells assessed as viable cells level at IC50 incubated for 72 hrs by annexin V/propidium iodide staining based flow cytometry (reference value: 98.97%); type: functional
NFS-60 [23] = assay: Induction of apoptosis in mouse NFS60 cells assessed as viable cells level at IC50 incubated for 72 hrs by annexin V/propidium iodide staining based flow cytometry (reference value: 99.52%); type: functional
MCF7 [24] = assay: Induction of apoptosis in human MCF7 cells assessed as viable cells level at IC50 incubated for 72 hrs by annexin V/propidium iodide staining based flow cytometry (reference value: 99.5%); type: functional
NFS-60 [25] = assay: Induction of caspase-independent apoptosis in mouse NFS60 cells assessed as AIF1 release level using tetramethylbenzidine as substrate incubated for 1 hr by ELISA (reference value: 2.37 +/- 0.035 ng/ml); type: functional; outline: as §3
NFS-60 [26] = assay: Induction of apoptosis in mouse NFS60 cells assessed as induction of cell shape loss by phase contrast inverted fluorescence microscopy; type: functional, cell-based
HepG2 [27] = assay: Induction of apoptosis in human HepG2 cells assessed as late apoptotic cells level at IC50 incubated for 72 hrs by annexin V/propidium iodide staining based flow cytometry (reference value: 0.1%); type: functional
WI-38 = assay: Cytotoxicity against human WI38 cells assessed as cell growth inhibition incubated for 72 hrs by MTT assay; type: cell-based; details: for IC50: Homo sapiens, WI-38, 72 h; for EC100: human, wi-38, 72 h
Outline: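 Wi-38 fibroblasts grown in DMEM with 10% FBS and seeded at 5×10^3 per well. Attachment 24 h, then serial concentrations for 72 h at 37°C, 5% CO2. MTT stock (5 mg/mL) added for 3 h at 37°C, DMSO solubilization, absorbance at 570 nm. IC50 estimated.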

NFS-60 [28] = assay: Induction of apoptosis in mouse NFS60 cells assessed as early apoptotic cells level at IC50 incubated for 72 hrs by annexin V/propidium iodide staining based flow cytometry (reference value: 0.46%); type: functional
HepG2 [29] = assay: Induction of apoptosis in human HepG2 cells assessed as induction of cell shape loss by phase contrast inverted fluorescence microscopy; type: functional, cell-based
MCF7 [30] = assay: Induction of apoptosis in human MCF7 cells assessed as late apoptotic cells level at IC50 incubated for 72 hrs by annexin V/propidium iodide staining based flow cytometry (reference value: 0.01%); type: functional

Row | SMILES | IC50 (MCF7 [1]) [nM] | selectivity ratio [2] | Activity (MCF7 [3]) [%] | Activity (MCF7 [4]) | Activity (HepG2 [5]) [%] | Activity (MCF7 [6]) [ng/mL] | Activity (NFS-60 [7]) [%] | Activity (HepG2 [8]) [%] | Activity (HepG2 [9]) | Ratio IC50 (MCF7 [10]) | IC50 (NFS-60 [11]) [nM] | Activity (HepG2 [12]) [%] | Activity (MCF7 [13]) [%] | Activity (HepG2 [14]) [%] | Activity (NFS-60 [15]) | Activity (NFS-60 [16]) [%] | Ratio IC50 [17] | IC50 (HepG2 [18]) [nM] | Activity (HepG2 [19]) [ng/mL] | Activity (MCF7 [20]) [%] | also measured
1 | O=C(Cc1ccccc1)OC1(C(=O)Nc2ccc([N+](=O)[O-])cc2)CCCCC1 | 7.7 | 3.09 | 22.09 | Active | 6.0649 | 2.33 | 13.64 | 33.485 | Active | 2 - 4 | 8.1 | 27.77 | 13.14 | 2.74 | Active | 34.129 | 5.419 | 14.2 | 1.23 | 7.06 | selectivity ratio [21]: 5.7; Activity (HepG2 [22]): 63.53%; Activity (NFS-60 [23]): 61.34%; Activity (MCF7 [24]): 59.23%; Activity (NFS-60 [25]): 2.41 ng/mL; Activity (NFS-60 [26]): Active; Activity (HepG2 [27]): 26.59%; IC50 (WI-38): 43.9 nM; EC100 (WI-38): 0.032 µM; Activity (NFS-60 [28]): 5.65%; Activity (HepG2 [29]): Active; Activity (MCF7 [30]): 20.57%
2 | O=C(OC1(C(=O)Nc2ccc([N+](=O)[O-])cc2)CCCCC1)c1ccc([N+](=O)[O-])cc1 | 8.7 | 54 | 20.439 | Active | 18.43 | 2.34 | 22.83 | 41.815 | Active | 2 - 4 | 7.7 | 23.385 | 25.02 | 1.95 | Active | 41.795 | 98.831 | 14.1 | 1.28 | 1.96 | selectivity ratio [21]: 87.5; Activity (HepG2 [22]): 57.37%; Activity (NFS-60 [23]): 55.46%; Activity (MCF7 [24]): 54.7%; Activity (NFS-60 [25]): 2.44 ng/mL; Activity (NFS-60 [26]): Active; Activity (HepG2 [27]): 20.78%; IC50 (WI-38): 761 nM; EC100 (WI-38): 0.149 µM; Activity (NFS-60 [28]): 2.41%; Activity (HepG2 [29]): Active; Activity (MCF7 [30]): 18.31%
3 | O=C(OC1(C(=O)Nc2ccc([N+](=O)[O-])cc2)CCCCC1)C(O)c1ccccc1 (stereo unspecified) | 5.01 | 11 | 30.785 | Active | 6.055 | 2.36 | 21.04 | 48.905 | Active | 2 - 4 | 7.8 | 42.85 | 23.42 | 3.14 | Active | 44.185 | 10.82 | 7.7 | 1.305 | 3.76 | selectivity ratio [21]: 16.8; Activity (HepG2 [22]): 47.87%; Activity (NFS-60 [23]): 53.25%; Activity (MCF7 [24]): 43.92%; Activity (NFS-60 [25]): 2.47 ng/mL; Activity (NFS-60 [26]): Active; Activity (HepG2 [27]): 41.88%; IC50 (WI-38): 84.4 nM; EC100 (WI-38): 0.0507 µM; Activity (NFS-60 [28]): 2.12%; Activity (HepG2 [29]): Active; Activity (MCF7 [30]): 28.9%
